In ChEMBL document CHEMBL1134543, “A rational approach to the design of selective substrates and potent nontransportable inhibitors of the excitatory amino acid transporter EAAC1 (EAAT3). new glutamate and aspartate analogues as potential neuroprotective agents” (J Med Chem, 2001):
Activity calls are given as the source filed them. No cut-off for these calls is given here.

Key:
[1] = target: Glutamate NMDA receptor (Rattus norvegicus) (UniProt P35439+Q00959+Q00960+Q00961+Q62645+Q8VHN2+Q9R1M7); test: Binding affinity towards NMDA receptor by displacement of [3H]CGP-39653 radioligand; Not active; assay type: protein-complex assay
[2] = target: T1, Excitatory amino acid transporter 3 (Rattus norvegicus) (UniProt P51907); test: Steady state transport rate by EAAC1 (EAAT3) in mammalian cells; assay type: cell-based
T1 sequence (whole entry): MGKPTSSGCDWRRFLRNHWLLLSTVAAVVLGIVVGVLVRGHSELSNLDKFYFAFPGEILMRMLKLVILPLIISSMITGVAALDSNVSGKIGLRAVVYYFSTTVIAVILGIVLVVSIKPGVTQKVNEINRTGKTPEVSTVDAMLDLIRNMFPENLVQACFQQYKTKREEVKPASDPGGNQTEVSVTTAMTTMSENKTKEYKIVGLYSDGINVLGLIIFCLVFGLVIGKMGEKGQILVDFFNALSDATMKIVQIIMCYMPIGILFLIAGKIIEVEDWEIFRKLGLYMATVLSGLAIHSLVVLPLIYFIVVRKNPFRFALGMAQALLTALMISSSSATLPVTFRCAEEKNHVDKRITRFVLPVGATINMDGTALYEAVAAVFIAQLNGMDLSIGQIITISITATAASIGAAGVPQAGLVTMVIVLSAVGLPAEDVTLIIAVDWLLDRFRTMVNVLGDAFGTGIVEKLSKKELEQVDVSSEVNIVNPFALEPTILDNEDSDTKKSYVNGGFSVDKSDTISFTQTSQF
Method in brief: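 Whole-cell currents from EAAC1-expressing mammalian cells (intracellular SCN-, Vm 0 mV, pH 7.4, 22 °C). Steady-state KS is taken from concentration dependence. Imax ratio is the current at saturating test compound relative to the current at saturating (1 mM) L-glutamate.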

[3] = target: Glutamate receptor ionotropic, AMPA (Rattus norvegicus) (UniProt P19491+P19492+P19493+P19490); test: Binding affinity towards AMPA receptor by displacement of [3H]-AMPA radioligand; Not active; assay type: protein-complex assay
[4] = target: Glutamate receptor ionotropic, kainate (Rattus norvegicus) (UniProt P22756+Q01812+P42260+P42264+Q63273); test: Binding affinity towards Ionotropic glutamate receptor kainate by displacement of [3H]-kainic acid radioligand; Not active; assay type: protein-complex assay
[5] = target: T2, Excitatory amino acid transporter 3 (Rattus norvegicus, UniProt P51907); test: Inhibitory activity against EAAC1 (EAAT3) in absence of L-glutamic acid in mammalian cells; assay type: cell-based
T2 sequence (P51907 whole entry): T1 sequence (whole entry)

[6] = target: T2, Excitatory amino acid transporter 3; test: Inhibitory activity against EAAC1 (EAAT3) in presence of 20 uM L-glutamic acid in mammalian cells; assay type: cell-based
[7] = target: Glutamate receptor ionotropic, kainate; test: Binding affinity towards Ionotropic glutamate receptor kainate by displacement of [3H]-kainic acid radioligand; assay type: protein-complex assay
[8] = target: T3, Glutamate receptor ionotropic, AMPA (Rattus norvegicus, UniProt P19490+P19491+P19492+P19493); test: Binding affinity towards AMPA receptor by displacement of [3H]AMPA radioligand.; assay type: protein-complex assay
[9] = target: Glutamate NMDA receptor; test: Binding affinity towards NMDA receptor by displacement of [3H]CGP-39653 radioligand.; assay type: protein-complex assay
[10] = target: T3, Glutamate receptor ionotropic, AMPA; test: Binding affinity towards AMPA receptor by displacement of [3H]AMPA radioligand; assay type: protein-complex assay
[11] = target: T2, Excitatory amino acid transporter 3; test: Inhibitory activity against EAAC1 (EAAT3) in absence of L-glutamic acid.
[12] = target: T2, Excitatory amino acid transporter 3; test: Inhibitory activity against EAAC1 (EAAT3) in presence of 20 uM L-glutamic acid.

Structure (SMILES)	NA [1]	Ks [2]	NA [3]	NA [4]	Ki [7]	Ki [9]	also measured
O=C(O)[C@H]1N=C(c2ccccc2)O[C@@H]1C(=O)O	inactive	–	inactive	inactive	–	–	Ki [5]: 14 µM; Ki [6]: 42 µM
N[C@@H](CCC(=O)O)C(=O)O	–	5.1 µM	–	–	–	–	–
N[C@@H](CCC1=N[C@H](C(=O)O)CO1)C(=O)O	–	730 µM	–	–	14 µM	9 µM	Ki [10]: 103 µM

Continued, in another order:

NA [1]	Ks [2]	NA [3]	NA [4]	Ki [7]	Ki [9]	Structure (SMILES)	also measured
inactive	31 µM	inactive	inactive	–	–	N[C@@H](CC1=N[C@H](C(=O)O)CO1)C(=O)O	–
–	100 µM	–	–	8 µM	3 µM	N[C@@H](CCc1nc(C(=O)O)co1)C(=O)O	Ki [8]: 41 µM
inactive	–	inactive	inactive	–	–	O=C(O)c1nc(-c2ccccc2)oc1C(=O)O	Ki [11]: 75 µM; Ki [12]: 530 µM
